Square brackets hold non-standard residues; d marks the D form. Peptide text beside a SMILES is read from it. Hyp = O=C(O)[C@@H]1C[C@@H](O)CN1; Ahx = NCCCCCC(=O)O
What was measured:
[1] = biological target: T1, von Hippel-Lindau disease tumor suppressor/Bromodomain-containing protein 4 (Homo sapiens) (UniProt O60885+P40337); assay: PROTAC activity at VHL/BDR4 ET domain in human MCF7 cells assessed as degradation by measuring fold change in remaining BRD4 level at 5 uM incubated for 24 hrs by immunoblotting analysis (reference value: […]); format: cell-based
[2] = biological target: T1, von Hippel-Lindau disease tumor suppressor/Bromodomain-containing protein 4 (Homo sapiens); assay: PROTAC activity at VHL/BDR4 ET domain in human MCF7 cells assessed as degradation by measuring fold change in remaining BRD4 level at 10 uM incubated for 24 hrs by immunoblotting analysis (reference value: […]); format: cell-based
[3] = biological target: T2, von Hippel-Lindau disease tumor suppressor/Bifunctional arginine demethylase and lysyl-hydroxylase JMJD6 (Homo sapiens) (UniProt P40337+Q6NYC1); assay: Protac activity at VHL/JMJD6 in human MCF7 cells assessed as degradation by measuring fold change in remaining JMJD6 level at 2.5 uM incubated for 24 hrs by immunoblotting analysis (reference value: […]); format: cell-based
[4] = biological target: T1, von Hippel-Lindau disease tumor suppressor/Bromodomain-containing protein 4 (Homo sapiens); assay: PROTAC activity at VHL/BDR4 ET domain in human MCF7 cells assessed as degradation by measuring fold change in remaining BRD4 level at 10 uM incubated for 6 hrs by immunoblotting analysis (reference value: […]); format: cell-based
[5] = biological target: T1, von Hippel-Lindau disease tumor suppressor/Bromodomain-containing protein 4 (Homo sapiens); assay: PROTAC activity at VHL/BDR4 ET domain in human MCF7 cells assessed as degradation by measuring fold change in remaining BRD4 level at 10 uM incubated for 12 hrs by immunoblotting analysis (reference value: […]); format: cell-based
[6] = biological target: T1, von Hippel-Lindau disease tumor suppressor/Bromodomain-containing protein 4 (Homo sapiens); assay: PROTAC activity at VHL/BDR4 ET domain in human MCF7 cells assessed as degradation by measuring fold change in remaining BRD4 level at 10 uM incubated for 24 hrs in presence of MG132 by immunoblotting analysis (reference value: […]); format: cell-based
[7] = biological target: T2, von Hippel-Lindau disease tumor suppressor/Bifunctional arginine demethylase and lysyl-hydroxylase JMJD6 (Homo sapiens); assay: PROTAC activity at VHL/JMJD6 in human MCF7 cells assessed as degradation by measuring fold change in remaining JMJD6 level at 10 uM incubated for 24 hrs in presence of TAT-PiET by immunoblotting analysis relative to TAT/TAT-PROTAC; format: cell-based
Method in brief: (§1)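 MCF7 cells were left untreated or given TAT, TAT-PROTAC, TAT-PiET or the PROTAC peptide (each 10 μM) for 24 h. Lysates were immunoblotted with β-actin for loading. Three repeats, quantified in the Supporting Table.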

[8] = biological target: T2, von Hippel-Lindau disease tumor suppressor/Bifunctional arginine demethylase and lysyl-hydroxylase JMJD6 (Homo sapiens); assay: PROTAC activity at VHL/JMJD6 in human MCF7 cells assessed as degradation by measuring fold change in remaining JMJD6 level at 10 uM incubated for 24 hrs in presence of TAT by immunoblotting analysis relative to TAT/TAT-PROTAC; format: cell-based; method in brief: as §1
[9] = biological target: T1, von Hippel-Lindau disease tumor suppressor/Bromodomain-containing protein 4 (Homo sapiens); assay: PROTAC activity at VHL/His-tagged BDR4 ET domain (601 to 683 residues) (unknown origin) transfected in MCF7 cells assessed as degradation by measuring fold change in remaining BRD4 level at 5 uM incubated for 24 hrs by immunoblotting analysis (reference value: […]); format: cell-based
[10] = biological target: T1, von Hippel-Lindau disease tumor suppressor/Bromodomain-containing protein 4 (Homo sapiens); assay: PROTAC activity at VHL/His-tagged BDR4 ET domain (601 to 683 residues) (unknown origin) transfected in MCF7 cells assessed as degradation by measuring fold change in remaining BRD4 level at 20 uM incubated for 24 hrs by immunoblotting analysis (reference value: […]); format: cell-based
[11] = biological target: T1, von Hippel-Lindau disease tumor suppressor/Bromodomain-containing protein 4 (Homo sapiens); assay: PROTAC activity at VHL/His-tagged BDR4 ET domain (1 to 470 residues) (unknown origin) transfected in MCF7 cells assessed as degradation by measuring fold change in remaining BRD4 level at 10 uM incubated for 24 hrs by immunoblotting analysis (reference value: […]); format: cell-based
[12] = biological target: T1, von Hippel-Lindau disease tumor suppressor/Bromodomain-containing protein 4 (Homo sapiens); assay: PROTAC activity at VHL/His-tagged BDR4 ET domain (471 to 730 residues) (unknown origin) transfected in MCF7 cells assessed as degradation by measuring fold change in remaining BRD4 level at 5 uM incubated for 24 hrs by immunoblotting analysis (reference value: […]); format: cell-based
[13] = biological target: T1, von Hippel-Lindau disease tumor suppressor/Bromodomain-containing protein 4 (Homo sapiens); assay: PROTAC activity at VHL/His-tagged BDR4 ET domain (471 to 730 residues) (unknown origin) transfected in MCF7 cells assessed as degradation by measuring fold change in remaining BRD4 level at 10 uM incubated for 24 hrs by immunoblotting analysis (reference value: […]); format: cell-based
[14] = biological target: T1, von Hippel-Lindau disease tumor suppressor/Bromodomain-containing protein 4 (Homo sapiens); assay: PROTAC activity at VHL/His-tagged BDR4 ET domain (471 to 730 residues) (unknown origin) transfected in MCF7 cells assessed as degradation by measuring fold change in remaining BRD4 level at 20 uM incubated for 24 hrs by immunoblotting analysis (reference value: […]); format: cell-based
[15] = biological target: T1, von Hippel-Lindau disease tumor suppressor/Bromodomain-containing protein 4 (Homo sapiens); assay: PROTAC activity at VHL/His-tagged BDR4 ET domain (471 to 730 residues) (unknown origin) transfected in MCF7 cells assessed as degradation by measuring fold change in remaining BRD4 level at 10 uM incubated for 12 hrs by immunoblotting analysis (reference value: […]); format: cell-based
[16] = biological target: T1, von Hippel-Lindau disease tumor suppressor/Bromodomain-containing protein 4 (Homo sapiens); assay: PROTAC activity at VHL/His-tagged BDR4 […] (unknown origin) transfected in MCF7 cells assessed as degradation by measuring fold change in remaining BRD4 level at 5 uM incubated for 24 hrs by immunoblotting analysis (reference value: […]); format: cell-based
[17] = biological target: T1, von Hippel-Lindau disease tumor suppressor/Bromodomain-containing protein 4 (Homo sapiens); assay: PROTAC activity at VHL/His-tagged BDR4 ET domain (1047 to 1362 residues) (unknown origin) transfected in MCF7 cells assessed as degradation by measuring fold change in remaining BRD4 level at 5 uM incubated for 24 hrs by immunoblotting analysis (reference value: […]); format: cell-based
[18] = biological target: T1, von Hippel-Lindau disease tumor suppressor/Bromodomain-containing protein 4 (Homo sapiens); assay: PROTAC activity at VHL/His-tagged BDR4 ET domain (1047 to 1362 residues) (unknown origin) transfected in MCF7 cells assessed as degradation by measuring fold change in remaining BRD4 level at 10 uM incubated for 24 hrs by immunoblotting analysis (reference value: […]); format: cell-based
[19] = biological target: T1, von Hippel-Lindau disease tumor suppressor/Bromodomain-containing protein 4 (Homo sapiens); assay: PROTAC activity at VHL/His-tagged BDR4 ET domain (1047 to 1362 residues) (unknown origin) transfected in MCF7 cells assessed as degradation by measuring fold change in remaining BRD4 level at 20 uM incubated for 24 hrs by immunoblotting analysis (reference value: […]); format: cell-based
[20] = biological target: T1, von Hippel-Lindau disease tumor suppressor/Bromodomain-containing protein 4 (Homo sapiens); assay: PROTAC activity at VHL/His-tagged BDR4 ET domain (1047 to 1362 residues) (unknown origin) transfected in MCF7 cells assessed as degradation by measuring fold change in remaining BRD4 level at 10 uM incubated for 12 hrs by immunoblotting analysis (reference value: […]); format: cell-based
MCF7 [21] = assay: Cytotoxicity against human MCF7 cells incubated for 1 week by CellTiter 96 Aqueous One Solution based assay; format: functional, cell-based; settings: MCF7, 168 h
Method in brief: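 Cells (2 × 10^3/well, DMEM + 10% FBS, 37 °C, 5% CO2) treated with a concentration gradient of peptide for 1 week. MTS reagent added for 1 h, absorbance read at 490 nm, EC50 derived.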

MCF7 [22] = assay: Inhibition of His-tagged BRD4 ET domain to Flag-tagged JMJD6 (unknown origin) protein-protein interaction in human MCF7 cells assessed as fold decrease in Flag-tagged JMJD6 level at 10 uM incubated for 12 hrs by immunoblotting assay (reference value: […]); format: cell-based

T1 sequence (P40337 whole entry, looked up, other chains not shown, the tested form may be a part): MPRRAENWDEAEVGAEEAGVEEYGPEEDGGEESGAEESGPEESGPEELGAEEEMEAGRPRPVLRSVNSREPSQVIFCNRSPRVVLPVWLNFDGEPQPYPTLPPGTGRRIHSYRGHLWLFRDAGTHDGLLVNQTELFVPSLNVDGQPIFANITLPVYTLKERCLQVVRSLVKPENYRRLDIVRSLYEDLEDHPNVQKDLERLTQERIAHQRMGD

## CC[C@H](C)[C@H](NC(=O)[C@H](Cc1ccc(O)cc1)NC(=O)[C@@H]1C[C@@H](O)CN1C(=O)[C@H](C)NC(=O)[C@@H](NC(=O)CCCCCNC(=O)[C@H](CCC(=O)O)NC(=O)CNC(=O)[C@H](CS)NC(=O)[C@H](CCCCN)NC(=O)[C@H](Cc1ccccc1)NC(=O)[C@H](CCCCN)NC(=O)[C@H](CCC(N)=O)NC(=O)[C@H](CC(N)=O)NC(=O)[C@H](CCCNC(=N)N)NC(=O)[C@H](CCCNC(=N)N)NC(=O)[C@H](CCCNC(=N)N)NC(=O)[C@H](CCCNC(=N)N)NC(=O)[C@H](CCC(N)=O)NC(=O)[C@H](CCCNC(=N)N)NC(=O)[C@H](CCCNC(=N)N)NC(=O)[C@H](CCCCN)NC(=O)[C@H](CCCCN)NC(=O)[C@H](CCCNC(=N)N)NC(=O)CNC(=O)[C@@H](N)Cc1ccc(O)cc1)[C@@H](C)CC)C(=O)O (H-YGRKKRRQRRRRNQKFKCGE[Ahx]IA[Hyp]YI-OH)
[1]
  fold change (FC): 0.35
[2]
  fold change (FC): 0.26
[3]
  fold change (FC): 0.91
[4]
  fold change (FC): 0.72
[5]
  fold change (FC): 0.55
[6]
  fold change (FC): 0.96
[7]
  fold change (FC): 0.84
[8]
  fold change (FC): 0.61
[9]
  fold change (FC): 0.72
[10]
  fold change (FC): 0.37
[11]
  fold change (FC): 1.11
[12]
  fold change (FC): 0.8
[13]
  fold change (FC): 0.68
[14]
  fold change (FC): 0.6
[15]
  fold change (FC): 0.9
[16]
  fold change (FC): 1.01
[17]
  fold change (FC): 1.09
[18]
  fold change (FC): 1
[19]
  fold change (FC): 1.05
[20]
  fold change (FC): 1.11

## H-YGRKKRRQRRRRNQKFKCGE-OH
MCF7 [21]
  EC50: 8.13 µM
MCF7 [22]
  fold change (FC): 0.93
